Key:
[1] = In vitro determination of human blood elimination half-life; assay type: ADME; settings: whole blood
[2] = species on record: Cavia porcellus; assay: Dose required to convert acetylstrophanthidin-induced arrhythmia in guinea pig right atria to normal sinus rhythm (number of tissues converted to NSR/number of tissues tested=3/5); assay type: functional
[3] = species on record: Cavia porcellus; assay: Dose required to convert acetylstrophanthidin-induced arrhythmia in guinea pig right atria to normal sinus rhythm (number of tissues converted to NSR/number of tissues tested=1/4); assay type: functional
[4] = species on record: Cavia porcellus; assay: Dose required to convert acetylstrophanthidin-induced arrhythmia in guinea pig right atria to normal sinus rhythm (number of tissues converted to NSR/number of tissues tested=5/5); assay type: functional
[5] = species on record: Cavia porcellus; assay: Dose required to convert acetylstrophanthidin-induced arrhythmia in guinea pig right atria to normal sinus rhythm (number of tissues converted to NSR/number of tissues tested=4/4); assay type: functional
[6] = species on record: Cavia porcellus; assay: Dose required to convert acetylstrophanthidin-induced arrhythmia in guinea pig right atria to normal sinus rhythm (number of tissues converted to NSR/number of tissues tested=6/6); assay type: functional
[7] = Distribution coefficient was determined; assay type: physicochemical; settings: octanol/water
Outline: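 Octanol and 0.1 M phosphate buffer at pH 7.4 were pre-saturated with each other by shaking for 16 h. About 5 mg of compound was dissolved in 10 mL buffer. A 5-mL portion was shaken with 5 mL octanol and centrifuged for 5 min. Absorbance of the aqueous phase at 280 nm was read before and after partitioning, diluted to 0.4–0.9. DC = (initial − final)/final, each × dilution factor; mean of two determinations.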

[8] = In vitro determination of human blood elimination half-life; not determined because more than 90% of the drug was metabolized in min; assay type: ADME; settings: whole blood
[9] = species on record: Cavia porcellus; assay: Dose required to convert acetylstrophanthidin-induced arrhythmia in guinea pig right atria to normal sinus rhythm (number of tissues converted to NSR/number of tissues tested=3/3); assay type: functional
[10] = species on record: Cavia porcellus; assay: Dose required to convert acetylstrophanthidin-induced arrhythmia in guinea pig right atria to normal sinus rhythm (number of tissues converted to NSR/number of tissues tested=1/3); assay type: functional
[11] = system: Canis familiaris; assay: In vivo determination of antiarrhythmic activity as the dose required for the production of 50% normal sinus beats in ouabain dog; assay type: functional; settings: Canis lupus familiaris, Heart
Outline: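 Dogs with ouabain-induced arrhythmia received the agent by intravenous infusion at 500 µg/kg/min. ED50 is the cumulative administered dose (mg/kg) at which 50% of beats were normal sinus beats; number of animals given.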

[12] = system: Canis familiaris; assay: In vivo determination of antiarrhythmic activity as the dose required for the production of 80% normal sinus beats in Harris dog; assay type: functional; settings: Canis lupus familiaris, Heart
Outline: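 Harris dog arrhythmia model with intravenous infusion at 150, 225 or 300 µg/kg/min depending on agent. Effective dose is the cumulative administered dose (mg/kg) giving 80% normal sinus beats; number of animals given.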

[13] = species on record: Cavia porcellus; assay: Dose required to convert acetylstrophanthidin-induced arrhythmia in guinea pig right atria to normal sinus rhythm (number of tissues converted to NSR/number of tissues tested=2/4); assay type: functional
[14] = species on record: Cavia porcellus; assay: Dose required to convert acetylstrophanthidin-induced arrhythmia in guinea pig right atria to normal sinus rhythm (number of tissues converted to NSR/number of tissues tested=3/4); assay type: functional
[15] = species on record: Cavia porcellus; assay: Dose required to convert acetylstrophanthidin-induced arrhythmia in guinea pig right atria to normal sinus rhythm (number of tissues converted to NSR/number of tissues tested=8/8); assay type: functional

Row | half-life [1] [min] | DC [7] | Compound | ED [5] [µg/mL] | also measured
1 | 3.8 | – | O=C(Cc1cc(CN2CCCC2)c(O)c(CN2CCCC2)c1)OCCN1C(=O)c2ccccc2C1=O | – | ED [2]: 23.3 µg/mL
2 | 3.5 | – | O=C(Cc1cc(CN2CCCC2)c(O)c(CN2CCCC2)c1)OCC1CCCO1 (configuration not stated) | – | ED [3]: 40 µg/mL
3 | – | 24 | CN1CCN(Cc2cc(CC(=O)OCC3COc4ccccc4O3)ccc2O)CC1 (configuration not stated) | 2.5 | –
4 | < 1 | 7.1 | O=C(Cc1ccc(O)c(CN2CCN(CC(=O)N3CCCC3)CC2)c1)OCC1COc2ccccc2O1 (configuration not stated) | 22.5 | –
5 | < 1 | 22.1 | O=C(Cc1ccc(CN2CCCC2)cc1)OCC1COc2ccccc2O1 (configuration not stated) | 10 | –
6 | 3.3 | – | O=C(Cc1cc(CN2CCCC2)c(O)c(CN2CCCC2)c1)OCC1CCCCO1 (configuration not stated) | – | ED [10]: 20 µg/mL
7 | 34.8 | – | O=C(Cc1cc(CN2CCCC2)c(O)c(CN2CCCC2)c1)OCCc1ccsc1 | 6.2 | –
8 | 35.9 | – | O=C(Cc1cc(CN2CCCC2)c(O)c(CN2CCCC2)c1)OCCc1cccs1 | 3 | –
9 | 9.2 | – | O=C(Cc1cc(CN2CCCC2)c(O)c(CN2CCCC2)c1)OCc1ccc2c(c1)OCO2 | – | ED [14]: 10.7 µg/mL
10 | 11 | – | O=C(Cc1cc(CN2CCCC2)c(O)c(CN2CCCC2)c1)OCc1c(F)c(F)c(F)c(F)c1F | 7.5 | –

More lines, now with the values behind:

Row | Compound | half-life [1] [min] | DC [7] | ED [5] [µg/mL] | also measured
11 | O=C(Cc1cc(CN2CCCC2)c(O)c(CN2CCCC2)c1)OCc1ccco1 | 2.5 | – | – | ED [4]: 29.4 µg/mL
12 | O=C(Cc1cc(CN2CCCC2)c(O)c(CN2CCCC2)c1)OCc1ccc([N+](=O)[O-])cc1 | 6.2 | – | 5.2 | –
13 | O=C(Cc1cc(CN2CCCC2)c(O)c(CN2CCCC2)c1)OCCOc1ccccc1 | 2.5 | – | 16.2 | –
14 | O=C(Cc1cc(CN2CCCC2)c(O)c(CN2CCCC2)c1)OCc1ccoc1 | 10.1 | – | – | ED [6]: 27.5 µg/mL
15 | O=C(Cc1ccc(O)c(CN2CCCC2)c1)OCC1COc2ccccc2O1 (configuration not stated) | – | 36.3 | 1.2 | half-life [8]: < 1 min
16 | O=C(Cc1cc(CN2CCCC2)c(O)c(CN2CCCC2)c1)OCCc1ccccc1 | 16.8 | – | 2.8 | –
17 | O=C(Cc1ccc(O)c(CN2CCC(N3CCCCC3)CC2)c1)OCC1COc2ccccc2O1 (configuration not stated) | < 1 | 9.6 | – | ED [9]: 8.3 µg/mL
18 | O=C(Cc1cc(CN2CCCC2)c(O)c(CN2CCCC2)c1)OCC1COc2ccccc2O1 (configuration not stated) | 7.1 | 2.62 | – | ED50 [11]: 4.8 mg/kg; ED [4]: 7.3 µg/mL; ED50 [12]: 14 mg/kg
19 | O=C(Cc1cc(CN2CCCC2)c(O)c(CN2CCCC2)c1)OCC1CCc2ccccc2C1 (configuration not stated) | 2.3 | – | – | ED [13]: 6 µg/mL
20 | O=C(Cc1cccc(CN2CCCC2)c1)OCC1COc2ccccc2O1 (configuration not stated) | < 1 | 39.5 | – | ED [15]: 6.9 µg/mL
21 | COc1ccc2c(COC(=O)Cc3cc(CN4CCCC4)c(O)c(CN4CCCC4)c3)cc(=O)oc2c1 | – | – | – | ED [9]: 11.7 µg/mL
22 | O=C(Cc1cc(CN2CCCC2)c(O)c(CN2CCCC2)c1)OCc1cccs1 | 3.5 | 0.73 | 5.5 | ED50 [11]: 3.8 mg/kg; ED50 [12]: 10.5 mg/kg
23 | CCN(CC)CC(=O)Nc1c(C)cccc1C [LIDOCAINE] | – | 19.2 | – | ED50 [11]: 8.8 mg/kg; ED50 [12]: 37.5 mg/kg

From ChEMBL document CHEMBL1126777, “Mono- and bis(aminomethyl)phenylacetic acid esters as short-acting antiarrhythmic agents. 2” (J Med Chem, 1993)
